One data set deals with Cannabinoid receptor 2 (Homo sapiens, UniProt P34972). The data set can be described thus: Agonist activity at human CB2 receptor. Type of data set: functional.
The test system of data set [1] is Rattus norvegicus. The data set can be described thus: Toxicity in rat assessed as decrease in body temperature at 10 mg/kg, ip by modified tetrad test. Type of data set: organism-based. The arrangement: dose 10 mg/kg, route intraperitoneal. Particulars: in vivo.
The nature of data set [2]: Drug metabolism in human liver microsomes after 15 mins. Particulars: read-out: Drug metabolism. It is filed as ADME, Microsome.
The target of the next data set is Cannabinoid receptor 1 (Homo sapiens, UniProt P21554). The data set can be described thus: Agonist activity at human CB1 receptor. Type of data set: functional.
Sequence of Cannabinoid receptor 1 (P21554 whole entry): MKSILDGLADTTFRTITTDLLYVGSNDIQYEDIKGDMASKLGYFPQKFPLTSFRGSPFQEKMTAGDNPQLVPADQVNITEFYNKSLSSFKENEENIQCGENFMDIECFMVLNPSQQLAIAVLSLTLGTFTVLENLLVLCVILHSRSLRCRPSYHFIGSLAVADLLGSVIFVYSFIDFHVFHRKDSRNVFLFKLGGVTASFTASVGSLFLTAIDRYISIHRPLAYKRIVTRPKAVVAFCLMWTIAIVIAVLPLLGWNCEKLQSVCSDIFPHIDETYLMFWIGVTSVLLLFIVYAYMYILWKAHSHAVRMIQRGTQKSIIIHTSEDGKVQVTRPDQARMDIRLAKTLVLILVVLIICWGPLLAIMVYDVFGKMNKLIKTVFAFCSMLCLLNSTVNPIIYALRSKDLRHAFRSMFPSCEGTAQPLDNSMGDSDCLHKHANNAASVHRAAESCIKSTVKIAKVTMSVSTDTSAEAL
Data set [3] can be described thus: Kinetic solubility of the compound at pH 7.4. It is filed as physicochemical. Particulars: buffer, read-out: Kinetic_solubility.
Data set [4] deals with Rattus norvegicus. Nature of the data set: Toxicity in rat assessed as appearance of flat body posture at 2.5 mg/kg, ip by modified tetrad test. It is filed as organism-based. Also on record: dose 2.5 mg/kg, route intraperitoneal. Particulars: in vivo.
The nature of data set [5]: Solubility of the compound in 10% cyclodextrin.
Data set [6] is described as follows: Half life in Beagle dog at 1 mg/kg, iv. Type of data set: ADME, organism-based, Canis lupus familiaris. The arrangement: dose 1 mg/kg, route intravenous. The note with it: in vivo. The essentials: (§1)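 Beagle dogs dosed at 1 mg/kg iv and 5 mg/kg po; plasma kinetics give clearance, volume of distribution, iv and po half-life, and absolute oral bioavailability.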

Data set [7] in a line: Absolute oral bioavailability in Sprague-Dawley rat at 10 mg/kg. It is filed as ADME, organism-based. Particulars: in vivo.
Data set [8] deals with Rattus norvegicus. Nature of the data set: Toxicity in rat up to 40 mg/kg, ip by modified tetrad test. The arrangement: dose 40 mg/kg, route intraperitoneal. Particulars: in vivo. It is filed as organism-based.
Data set [9] can be described thus: Half life in Sprague-Dawley rat at 2.5 mg/kg, iv. Type of data set: ADME, organism-based. The arrangement: dose 2.5 mg/kg, route intravenous. The note with it: in vivo.
Data set [10] in a line: Half life in Beagle dog at 5 mg/kg, po. It is filed as ADME, organism-based, Canis lupus familiaris. Also on record: dose 5 mg/kg, route oral. Particulars: in vivo. An outline of the steps:
as §1

The species named for data set [11] is Rattus norvegicus. The data set can be described thus: Antihyperalgesic activity against Freund's adjuvant-induced thermal hyperalgesia in rat. Type of data set: functional, organism-based.
Data set [12] can be described thus: Half life in Sprague-Dawley rat at 10 mg/kg, po. It is filed as ADME, organism-based. The arrangement: dose 10 mg/kg, route oral. The note with it: in vivo.
Data set [13] in a line: Drug metabolism in human liver microsomes at 5 uM after 60 mins. The note with it: read-out: Drug metabolism. Type of data set: ADME, Microsome. An outline of the steps:
(§2)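 Test compound incubated at 5 µM with liver microsomes (human, rat, mouse or dog) for 60 min; read-out is % of compound metabolised.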

In data set [14] the test system is Rattus norvegicus. The data set can be described thus: Antinociceptive activity in rat at 10 mg/kg by tail withdrawal reflex test. It is filed as functional, organism-based. Also on record: dose 10 mg/kg.
Data set [15] in a line: Clearance in Sprague-Dawley rat at 2.5 mg/kg, iv and 10 mg/kg, po. Type of data set: ADME, organism-based. The note with it: in vivo.
Data set [16] is described as follows: Solubility of the compound in water. It is filed as physicochemical.
Data set [17] is described as follows: Drug metabolism in dog liver microsomes at 5 uM after 60 mins. Type of data set: ADME, Canis lupus familiaris, Microsome. The note with it: read-out: Drug metabolism. The essentials:
as §2

Data set [18] has as its system Rattus norvegicus. Nature of the data set: Antiallodynic activity in rat chronic constriction injury-induced neuropathic pain model assessed as reversal of pain response at 10 to 40 mg/kg/day, sc. It is filed as functional, organism-based. The essentials:
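Chronic constriction injury of rats (n = 7 per group); daily subcutaneous dosing over repeated days, with morphine as comparator. Cold allodynia read as lifting on a cold plate at 0 °C for 4 min.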

Data set [19] concerns Rattus norvegicus. The data set can be described thus: Antinociceptive activity in rat at 10 mg/kg by paw flick test. It is filed as functional, organism-based. The arrangement: dose 10 mg/kg.
The species entered for data set [20] is Rattus norvegicus. The data set can be described thus: Antihyperalgesic activity against carrageenan-induced thermal hyperalgesia in rat. Type of data set: functional, organism-based.
A further data set deals with Mus musculus. The data set can be described thus: Antiinflammatory activity in mouse EAE model of multiple sclerosis assessed as delay in neurological signs of autoimmune encephalomyelitis disease progression at 40 mg/kg/day, po administered from day 8 to day 16. Type of data set: functional, organism-based. An outline of the steps:
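Mice with experimental autoimmune encephalomyelitis given chronic oral dosing at 40 mg/kg; neurological signs scored as EAE disease scores over time.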

Data set [21] can be described thus: Ratio drug uptake in brain to plasma of Sprague-Dawley rat at 2.5 mg/kg, iv and 10 mg/kg, po. Particulars: read-out: BPR. Type of data set: ADME, organism-based. An outline of the steps:
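Rat tissue distribution study; brain and plasma levels compared as brain/plasma ratio.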

Data set [22] is described as follows: Clearance in Beagle dog at 1 mg/kg, iv and 5 mg/kg, po. Type of data set: ADME, organism-based, Canis lupus familiaris. Particulars: in vivo. The essentials: as §1
The nature of data set [23]: Drug metabolism in mouse liver microsomes at 5 uM after 60 mins. Type of data set: ADME, Microsome. Particulars: read-out: Drug metabolism. An outline of the steps:
as §2
(In general: Liver microsomes are vesicles of endoplasmic reticulum, rich in cytochrome P450 enzymes.)

Data set [24] can be described thus: Volume of distribution in Sprague-Dawley rat at 2.5 mg/kg, iv and 10 mg/kg, po. Type of data set: ADME, organism-based. Particulars: in vivo.
The nature of data set [25]: Drug metabolism in rat liver microsomes at 5 uM after 60 mins. It is filed as ADME, Microsome. The note with it: read-out: Drug metabolism. An outline of the steps:
as §2

Data set [26] is described as follows: Lipophilicity, Log P of the compound. Particulars: octanol/water. It is filed as physicochemical.
For data set [27], the system named is Rattus norvegicus. The data set can be described thus: Antinociceptive activity in rat at 10 mg/kg by hot plate method. It is filed as functional, organism-based. Also on record: dose 10 mg/kg. For orientation: Thermal pain tests record how soon the animal reacts.
Data set [28] in a line: Volume of distribution in Beagle dog at 1 mg/kg, iv and 5 mg/kg, po. Particulars: in vivo. Type of data set: ADME, organism-based, Canis lupus familiaris. The essentials: as §1
Data set [29] can be described thus: Absolute oral bioavailability in Beagle dog at 5 mg/kg. It is filed as ADME, organism-based, Canis lupus familiaris. The note with it: in vivo. An outline of the steps:
as §1

The structures appear in SMILES notation. ≈ marks a conversion by molar mass, not a printed value. Calls of active or inactive are those of the source. The rule behind the calls is not given here.

By EC50 is commonly meant the concentration at which the effect is half-maximal. The solubility is how much of the substance goes into solution per volume. A lower solubility goes with a poorly soluble substance. Usually half-life stands for how long it takes for the measured level to halve. A high value points to slow decline. A word on the bioavailability: it is dose-corrected exposure relative to a reference, in per cent. A low value points to poor availability. A word on the logP: it is a log measure of how a compound divides between an organic and an aqueous phase. The low end stands for lower lipophilicity, the high end for higher lipophilicity.

Sequence of Cannabinoid receptor 2 (P34972 whole entry): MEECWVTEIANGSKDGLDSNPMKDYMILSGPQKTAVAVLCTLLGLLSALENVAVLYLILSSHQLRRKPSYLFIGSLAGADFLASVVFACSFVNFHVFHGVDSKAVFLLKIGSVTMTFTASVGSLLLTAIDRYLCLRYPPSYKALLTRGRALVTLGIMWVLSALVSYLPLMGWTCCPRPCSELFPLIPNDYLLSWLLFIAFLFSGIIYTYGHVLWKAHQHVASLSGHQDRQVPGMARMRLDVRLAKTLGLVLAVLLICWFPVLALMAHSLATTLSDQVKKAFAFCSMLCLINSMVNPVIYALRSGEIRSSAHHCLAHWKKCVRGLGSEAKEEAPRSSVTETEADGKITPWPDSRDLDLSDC

As for `CC(=O)N1CCC(Cn2c(C(C)(C)C)nc3cc(S(=O)(=O)c4ccc(F)cc4)ccc32)CC1`, the results for the EC50 on Cannabinoid receptor 2 and at Cannabinoid receptor 1 were 2.9 nM and over 10000 nM, respectively. Besides, the Activity result in the data set with Rattus norvegicus [1] is listed as “Toxic”. Also, in [2], the metabolised at 0.25 h turned out to be 8%.

On to `CCOc1cc(S(=O)(=O)c2ccc3c(c2)nc(C(C)(C)C)n3CC2CCOCC2)ccn1`, for which, in data set [3], the solubility kinetic was under 1 µM. Further, in data set [2], the metabolised at 0.25 h was determined as 48%. For the same molecule, on Cannabinoid receptor 1, the EC50 is 1280 nM.

With `CC(=O)NCCc1cc(S(=O)(=O)c2ccc3c(c2)nc(C(C)(C)C)n3CC2CCOCC2)ccn1`, in data set [2], the metabolised at 0.25 h is 44%.

Regarding `CCS(=O)(=O)c1ccc2c(c1)nc(C(C)(C)C)n2CC1CCN(C(C)=O)CC1`, the values for the EC50 on Cannabinoid receptor 2 and on Cannabinoid receptor 1 were 8.4 nM and over 10000 nM, respectively. In addition, the metabolised at 0.25 h in [2] turned out to be 13%.

Take `CC(=O)NCCCCCc1cc(S(=O)(=O)c2ccc3c(c2)nc(C(C)(C)C)n3CC2CCOCC2)ccn1`: the EC50 at Cannabinoid receptor 2 was 5.6 nM; at Cannabinoid receptor 1, over 10000 nM. The metabolised at 0.25 h in data set [2] came out at 86%.

Regarding `CCS(=O)(=O)c1ccc2c(c1)nc(C(C)(C)C)n2CC1CCS(=O)(=O)CC1`, the EC50 is 28 nM at Cannabinoid receptor 2 and over 10000 nM at Cannabinoid receptor 1.

As to `CC(C)(C)c1nc2cc(S(=O)(=O)CCCC(F)(F)F)ccc2n1CC1CCOCC1`, the EC50 at Cannabinoid receptor 2 worked out at 1.1 nM; on Cannabinoid receptor 1, 320 nM. Moreover, the Activity entry with Rattus norvegicus [4] and in the data set with Rattus norvegicus [1] was “Toxic” throughout. For the same molecule, in data set [2], the metabolised at 0.25 h stood at 36%.

Consider `CCS(=O)(=O)c1ccc2c(c1)nc(C(C)(C)C)n2CC1CCN(C=O)CC1`, for which the EC50 is 23 nM on Cannabinoid receptor 2 and over 10000 nM at Cannabinoid receptor 1. In data set [2], the metabolised at 0.25 h came to 7%.

With `CC(C)(C)c1nc2cc(S(=O)(=O)c3nccs3)ccc2n1CC1CCN(C=O)CC1`, the EC50 on Cannabinoid receptor 2 turned out to be 8.4 nM; on Cannabinoid receptor 1, 321 nM. Also, the Activity entry in the data set on Rattus norvegicus [1] was “Toxic”.

For the molecule `COCCCc1cc(S(=O)(=O)c2ccc3c(c2)nc(C(C)(C)C)n3CC2CCOCC2)ccn1`, the concentration for a half-maximal effect (EC50) at Cannabinoid receptor 2 was 1.1 nM; at Cannabinoid receptor 1, over 10000 nM. For the same molecule, the metabolised at 0.25 h in [2] amounted to 93%.

As for `COC(=O)N1CCC(Cn2c(C(C)(C)C)nc3cc(S(=O)(=O)CCCC(F)(F)F)ccc32)CC1`, the metabolised at 0.25 h in [2] turned out to be 54%. The molecule further returned an EC50 on Cannabinoid receptor 1 of over 10000 nM.

On to `COCCS(=O)(=O)c1ccc2c(c1)nc(C(C)(C)C)n2CC1CCN(C(C)=O)CC1`, for which, at Cannabinoid receptor 1, the EC50 is over 10000 nM.

Turning to `CC(=O)N1CCC(Cn2c(C(C)(C)C)nc3cc(S(=O)(=O)C4CCCC4)ccc32)CC1`, the metabolised at 0.25 h in data set [2] was determined as 87%. At Cannabinoid receptor 1, the EC50 was over 10000 nM.

Consider `CC(C)(C)c1nc2cc(S(=O)(=O)CC3CC3)ccc2n1CC1CCS(=O)(=O)CC1`, for which the figures for the half-maximal effective concentration (EC50) on Cannabinoid receptor 2 and at Cannabinoid receptor 1 were 8.4 nM and 2680 nM, respectively. In data set [2], the metabolised at 0.25 h turned out to be 2%.

For the molecule `CC(=O)N1CCC(Cn2c(C(C)(C)C)nc3cc(S(=O)(=O)CC4CC4)ccc32)CC1`, the solubility in data set [5] was 25 mg/mL (≈ 57.9 mM); in [16], 1.5 mg/mL (≈ 3.48 mM). For the same molecule, the half-life in data set [6] is 3 h; in data set [9], 1.3 h; in [10] it was 3.2 h; in data set [12], 4 h. Besides, the EC50 at Cannabinoid receptor 2 is 8.2 nM; on Cannabinoid receptor 1, over 10000 nM. Further, the figures for the bioavailability in data set [7] and in [29] were 56% and 86%, respectively. Moreover, the Activity entry in the data set on Rattus norvegicus [8] is recorded as “Non-toxic”. In addition, the outcome in the data set listed under Rattus norvegicus [11], in the data set with Rattus norvegicus [14], in the data set with Rattus norvegicus [18], in the data set with Rattus norvegicus [19], in the data set filed under Rattus norvegicus [20] and in the data set with Rattus norvegicus [27] was inactive. For the same molecule, the metabolised at 1 h, 5 µM in data set [13] was determined as 5%; in data set [17] it was 4%; in data set [23], 12%; in data set [25] it was 0%. Also, the clearance in [15] was 41.7 mL/min/kg; in data set [22], 13.3 mL/min/kg. For the same molecule, in [2], the metabolised at 0.25 h was 18%. The result in the data set with Mus musculus was Active. For the same molecule, the Kp in [21] came to 0.18. Besides, the values for the Vd in [24] and in data set [28] were 4.4 L/kg and 1.9 L/kg, respectively. The logP in data set [26] came out at 1.67.
